{
  "source": "ChEMBL document CHEMBL5649170",
  "about": "“Sustained microglial depletion with CSF1R inhibitor impairs parenchymal plaque development in an Alzheimer's disease model” (Nat Commun, 2019)",
  "key": {"Misshapen-like kinase 1": {"target": "Misshapen-like kinase 1 (Homo sapiens, UniProt Q8N4C8)", "test": "Inhibition of MINK1 (unknown origin)"}, "Mus musculus [1]": {"system": "Mus musculus", "test": "Antialzheimer activity in 5XFAD mouse assessed as number of S100bteta positive cells per FOV in […] cortex at 1200 ppm administered as rodent chow for 10 to 24 weeks by immunolabelling based confocal microscopic analysis (reference value: 320 to 427)", "type": "functional", "settings": "route po, time 10-24 weeks"}, "Mus musculus [2]": {"system": "Mus musculus", "test": "Antialzheimer activity in 5XFAD mouse assessed as number of This-S positive cells per FOV in somatosensory cortex at 1200 ppm administered as rodent chow starting from 1.5 months to 4 months followed by compound removal and measured after 1 months by immunolabelling based confocal microscopic analysis (reference value: 34 to 79)", "type": "functional", "settings": "route po, time 2.5 months, 1825 h", "outline": "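For the repopulation paradigm, 5xFAD mice ate 1200 ppm PLX5622 chow from 1.5 to 4 months of age. Inhibitor chow was then withdrawn, and brains were examined one month later. Sections were stained with Thio-S and immunolabeled for IBA1, then analysed by confocal microscopy in cortical regions.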"}, "Mus musculus [3]": {"system": "Mus musculus", "test": "Antialzheimer activity in 5XFAD mouse assessed as microglial elimination in thalamus at 1200 ppm administered as rodent chow for 10 weeks by Thio-S staining based confocal microscopic analysis", "type": "functional, organism-based", "settings": "route po", "outline": "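1.5-month-old 5xFAD mice fed 1200 ppm PLX5622 chow for 10 weeks; free-floating sections stained with Thio-S and immunolabeled for IBA1 (5% normal serum/0.2% Triton X-100 block, 60 min); confocal imaging of cortex and thalamus to assess remaining microglia.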"}, "[4]": {"test": "Effect on Spi1 gene expression in wild type mouse thalamus at 1200 ppm administered as rodent chow starting from 1.5 months and measured after 7 months by RNA-Seq analysis (reference value: 1.161 to 2.277 RPKM)", "type": "functional", "settings": "route po, time 5.5 months, 4015 h"}, "Angiopoietin-1 receptor": {"target": "Angiopoietin-1 receptor (Homo sapiens, UniProt Q02763)", "test": "Inhibition of TEK (unknown origin)"}, "[5]": {"target": "Protein kinase C zeta type (Homo sapiens, UniProt Q05513)", "sequence (Q05513 whole entry)": "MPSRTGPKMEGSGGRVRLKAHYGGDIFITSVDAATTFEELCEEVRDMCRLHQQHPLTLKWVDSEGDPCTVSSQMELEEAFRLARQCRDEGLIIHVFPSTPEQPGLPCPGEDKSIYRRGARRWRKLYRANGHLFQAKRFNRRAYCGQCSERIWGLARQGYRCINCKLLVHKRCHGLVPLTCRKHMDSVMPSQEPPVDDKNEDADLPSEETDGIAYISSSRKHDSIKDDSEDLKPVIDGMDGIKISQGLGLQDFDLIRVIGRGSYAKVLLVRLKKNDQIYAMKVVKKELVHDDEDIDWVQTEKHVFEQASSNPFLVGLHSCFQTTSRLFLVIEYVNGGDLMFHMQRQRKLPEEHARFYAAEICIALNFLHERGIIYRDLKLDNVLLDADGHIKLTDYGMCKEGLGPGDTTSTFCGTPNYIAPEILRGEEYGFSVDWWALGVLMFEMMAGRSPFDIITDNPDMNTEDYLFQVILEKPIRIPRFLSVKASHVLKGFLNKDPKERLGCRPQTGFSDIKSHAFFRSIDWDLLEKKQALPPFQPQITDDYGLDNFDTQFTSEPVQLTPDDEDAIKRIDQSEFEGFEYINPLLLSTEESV", "test": "Inhibition of PRKCZ (unknown origin)"}, "[6]": {"test": "Effect on Csf1r RPKM gene expression in wild type mouse cortex at 1200 ppm administered as rodent chow starting from 1.5 months and measured after 7 months by RNA-Seq analysis (reference value: 18.302 to 19.220 RPKM)", "type": "functional", "settings": "route po, time 5.5 months, 4015 h"}, "[7]": {"target": "Tyrosine-protein kinase Fgr (Homo sapiens, UniProt P09769)", "sequence (P09769 whole entry)": "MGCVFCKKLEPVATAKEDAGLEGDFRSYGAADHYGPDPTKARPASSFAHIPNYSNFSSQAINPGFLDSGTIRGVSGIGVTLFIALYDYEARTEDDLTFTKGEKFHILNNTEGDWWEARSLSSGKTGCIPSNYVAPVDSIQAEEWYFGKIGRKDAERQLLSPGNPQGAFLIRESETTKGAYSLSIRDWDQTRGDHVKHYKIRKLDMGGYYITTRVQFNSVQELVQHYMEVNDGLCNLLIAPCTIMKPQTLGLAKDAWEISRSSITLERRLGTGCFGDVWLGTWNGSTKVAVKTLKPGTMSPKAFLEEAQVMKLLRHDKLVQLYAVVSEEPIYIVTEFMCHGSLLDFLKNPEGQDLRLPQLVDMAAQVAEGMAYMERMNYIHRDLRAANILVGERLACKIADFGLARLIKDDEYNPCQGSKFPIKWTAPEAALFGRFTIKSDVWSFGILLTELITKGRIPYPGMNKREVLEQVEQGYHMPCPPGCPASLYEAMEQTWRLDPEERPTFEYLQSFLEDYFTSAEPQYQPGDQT", "test": "Inhibition of FGR (unknown origin)"}, "[8]": {"test": "AUC (0 to 24 hrs) in 5XFAD mouse brain at 1200 ppm administered as rodent chow for 180 days", "type": "ADME, tissue-based", "settings": "route po, time 180 day"}, "Mus musculus [9]": {"system": "Mus musculus", "test": "Antialzheimer activity in 5XFAD mouse assessed as amyloidbeta38 level in detergent soluble cortex fraction measured per microgram protein at 1200 ppm administered as rodent chow starting from 1.5 months and measured after 7 months by ELISA (reference value: 0 to 0.014 pg)", "type": "functional", "settings": "route po, time 5.5 months, 4015 h", "outline": "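PLX5622 at 1200 ppm in chow given to 5xFAD mice from 1.5 months to 4 or 7 months of age; cortex and thalamus homogenized in TPER (detergent-soluble), pellets re-homogenized in 70% formic acid and spun 100,000 g, 1 h, 4 °C (insoluble); protein by Bradford/Lowry; Aβ species measured by Meso Scale electrochemiluminescence immunoassay, normalized to protein; n = 7–8 per group at 7 months.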"}, "[10]": {"test": "Effect on Ctsz gene expression in 5XFAD mouse thalamus at 1200 ppm administered as rodent chow starting from 1.5 months and measured after 7 months by RNA-Seq analysis (reference value: 23.715 to 34.765 RPKM)", "type": "functional", "settings": "route po, time 5.5 months, 4015 h"}, "[11]": {"target": "Phosphatidylinositol 4,5-bisphosphate 3-kinase catalytic subunit gamma isoform (Homo sapiens, UniProt P48736)", "sequence (P48736 whole entry, canonical isoform)": "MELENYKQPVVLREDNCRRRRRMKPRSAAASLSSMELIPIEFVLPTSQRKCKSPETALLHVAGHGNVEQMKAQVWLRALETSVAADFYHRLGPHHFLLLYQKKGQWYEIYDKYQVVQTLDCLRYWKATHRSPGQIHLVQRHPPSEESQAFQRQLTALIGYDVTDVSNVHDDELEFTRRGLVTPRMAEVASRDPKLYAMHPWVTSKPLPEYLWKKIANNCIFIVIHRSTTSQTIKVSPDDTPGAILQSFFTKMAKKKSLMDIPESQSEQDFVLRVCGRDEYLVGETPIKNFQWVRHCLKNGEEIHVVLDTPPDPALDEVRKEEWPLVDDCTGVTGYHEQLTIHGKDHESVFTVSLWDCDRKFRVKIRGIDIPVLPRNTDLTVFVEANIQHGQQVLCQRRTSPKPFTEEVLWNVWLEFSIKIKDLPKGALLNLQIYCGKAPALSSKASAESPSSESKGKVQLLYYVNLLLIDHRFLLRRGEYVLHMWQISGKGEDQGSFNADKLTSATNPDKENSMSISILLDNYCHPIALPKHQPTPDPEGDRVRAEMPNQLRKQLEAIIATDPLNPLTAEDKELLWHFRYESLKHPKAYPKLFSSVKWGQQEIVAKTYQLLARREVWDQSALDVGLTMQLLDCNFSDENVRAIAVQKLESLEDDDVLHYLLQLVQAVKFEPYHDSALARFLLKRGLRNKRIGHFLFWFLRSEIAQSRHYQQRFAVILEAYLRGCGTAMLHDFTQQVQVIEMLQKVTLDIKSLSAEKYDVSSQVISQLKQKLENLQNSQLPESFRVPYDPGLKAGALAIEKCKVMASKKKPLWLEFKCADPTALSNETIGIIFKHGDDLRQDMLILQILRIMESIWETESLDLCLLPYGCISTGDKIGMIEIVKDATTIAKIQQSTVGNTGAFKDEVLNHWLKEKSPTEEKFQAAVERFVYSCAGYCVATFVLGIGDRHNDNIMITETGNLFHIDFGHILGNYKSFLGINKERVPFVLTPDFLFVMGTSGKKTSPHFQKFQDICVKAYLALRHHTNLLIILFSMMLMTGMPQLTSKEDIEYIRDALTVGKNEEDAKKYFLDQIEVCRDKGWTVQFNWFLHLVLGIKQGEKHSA", "test": "Inhibition of PIK3CG (unknown origin)"}, "[12]": {"target": "Serine/threonine-protein kinase Sgk2 (Homo sapiens, UniProt Q9HBY8)", "sequence (Q9HBY8 whole entry)": "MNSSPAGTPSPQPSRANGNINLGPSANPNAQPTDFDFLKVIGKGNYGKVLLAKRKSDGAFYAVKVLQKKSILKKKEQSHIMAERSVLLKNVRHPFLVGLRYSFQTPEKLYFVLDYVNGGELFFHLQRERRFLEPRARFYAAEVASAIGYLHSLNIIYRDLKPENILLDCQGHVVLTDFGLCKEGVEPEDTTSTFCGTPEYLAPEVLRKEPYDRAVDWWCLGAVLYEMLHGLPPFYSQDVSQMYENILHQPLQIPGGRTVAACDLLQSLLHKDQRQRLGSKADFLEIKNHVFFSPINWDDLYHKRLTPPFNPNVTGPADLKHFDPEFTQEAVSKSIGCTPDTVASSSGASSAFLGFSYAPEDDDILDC", "test": "Inhibition of SGK2 (unknown origin)"}, "[13]": {"target": "Tyrosine-protein kinase Blk (Homo sapiens, UniProt P51451)", "sequence (P51451 whole entry)": "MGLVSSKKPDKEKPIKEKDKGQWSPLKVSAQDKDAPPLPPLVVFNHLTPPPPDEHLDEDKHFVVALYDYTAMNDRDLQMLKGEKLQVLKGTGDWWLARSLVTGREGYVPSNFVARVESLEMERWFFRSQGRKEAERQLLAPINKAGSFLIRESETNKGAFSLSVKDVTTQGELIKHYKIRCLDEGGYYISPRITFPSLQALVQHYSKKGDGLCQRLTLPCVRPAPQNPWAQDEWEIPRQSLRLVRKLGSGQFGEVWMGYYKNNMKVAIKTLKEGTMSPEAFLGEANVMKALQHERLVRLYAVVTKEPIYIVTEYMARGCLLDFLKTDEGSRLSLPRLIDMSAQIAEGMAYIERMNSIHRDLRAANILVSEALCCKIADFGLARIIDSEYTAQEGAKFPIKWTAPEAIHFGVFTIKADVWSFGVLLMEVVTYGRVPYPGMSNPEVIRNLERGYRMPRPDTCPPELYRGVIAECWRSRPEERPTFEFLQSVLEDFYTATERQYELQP", "test": "Inhibition of BLK (unknown origin)"}, "[14]": {"target": "Tyrosine-protein kinase receptor UFO (Homo sapiens, UniProt P30530)", "test": "Inhibition of AXL (unknown origin)"}, "[15]": {"target": "Serine/threonine-protein kinase PAK 3 (Homo sapiens, UniProt O75914)", "sequence (O75914 whole entry)": "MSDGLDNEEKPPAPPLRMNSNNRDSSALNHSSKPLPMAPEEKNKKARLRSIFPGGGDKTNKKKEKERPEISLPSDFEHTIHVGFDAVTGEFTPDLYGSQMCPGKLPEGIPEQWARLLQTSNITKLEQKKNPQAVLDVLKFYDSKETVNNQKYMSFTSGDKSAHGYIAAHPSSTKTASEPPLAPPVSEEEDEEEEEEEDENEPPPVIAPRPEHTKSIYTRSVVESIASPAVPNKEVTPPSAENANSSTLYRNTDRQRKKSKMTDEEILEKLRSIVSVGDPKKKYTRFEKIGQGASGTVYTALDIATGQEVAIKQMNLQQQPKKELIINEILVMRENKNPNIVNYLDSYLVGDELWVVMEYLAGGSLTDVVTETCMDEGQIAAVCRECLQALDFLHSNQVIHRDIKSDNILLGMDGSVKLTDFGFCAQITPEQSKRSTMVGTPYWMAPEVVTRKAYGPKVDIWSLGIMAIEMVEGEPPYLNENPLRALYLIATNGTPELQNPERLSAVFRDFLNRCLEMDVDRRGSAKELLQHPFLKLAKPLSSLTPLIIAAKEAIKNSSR", "test": "Inhibition of PAK3 (unknown origin)"}, "[16]": {"target": "RAC-gamma serine/threonine-protein kinase (Homo sapiens, UniProt Q9Y243)", "sequence (Q9Y243 whole entry)": "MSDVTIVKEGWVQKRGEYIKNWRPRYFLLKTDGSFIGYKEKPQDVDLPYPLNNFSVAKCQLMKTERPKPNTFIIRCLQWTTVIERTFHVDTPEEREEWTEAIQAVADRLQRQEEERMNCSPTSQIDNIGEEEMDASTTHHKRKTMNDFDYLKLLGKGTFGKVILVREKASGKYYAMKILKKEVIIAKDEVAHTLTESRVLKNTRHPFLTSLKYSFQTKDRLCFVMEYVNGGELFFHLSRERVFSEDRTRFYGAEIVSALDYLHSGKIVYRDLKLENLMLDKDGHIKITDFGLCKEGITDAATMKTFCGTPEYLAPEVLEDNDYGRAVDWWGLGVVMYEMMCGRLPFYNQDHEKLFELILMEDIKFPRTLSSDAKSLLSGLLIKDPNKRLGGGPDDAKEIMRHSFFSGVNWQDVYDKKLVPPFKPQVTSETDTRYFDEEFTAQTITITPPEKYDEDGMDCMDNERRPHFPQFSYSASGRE", "test": "Inhibition of AKT3 (unknown origin)"}, "[17]": {"test": "Prevention of Kcnq3 gene downregulation in 5XFAD mouse hippocampus assessed as percent change in Reads Per kilo base per Million mapped reads at 1200 ppm administered as rodent chow starting from 1.5 months and measured after 7 months by RNA-Seq analysis (reference value: 55.386 to 68.581 %)", "type": "functional", "settings": "route po, time 5.5 months, 4015 h"}, "Mus musculus [18]": {"system": "Mus musculus", "test": "Antialzheimer activity in 5XFAD mouse assessed as percent change in claudin-5 intensity of Thio-S negative thalamus at 1200 ppm administered as rodent chow starting from 1.5 months and measured after 4 months by immunolabeling analysis relative to control", "type": "functional", "settings": "route po, time 2.5 months, 1825 h"}, "Mus musculus [19]": {"system": "Mus musculus", "test": "Prevention of C1qa gene upregulation in 5XFAD mouse hippocampus at 1200 ppm administered as rodent chow starting from 1.5 months and measured after 7 months by Nanostring analysis", "type": "functional, tissue-based", "settings": "route po, time 5.5 months"}, "[20]": {"target": "Protein kinase C eta type (Homo sapiens, UniProt P24723)", "sequence (P24723 whole entry)": "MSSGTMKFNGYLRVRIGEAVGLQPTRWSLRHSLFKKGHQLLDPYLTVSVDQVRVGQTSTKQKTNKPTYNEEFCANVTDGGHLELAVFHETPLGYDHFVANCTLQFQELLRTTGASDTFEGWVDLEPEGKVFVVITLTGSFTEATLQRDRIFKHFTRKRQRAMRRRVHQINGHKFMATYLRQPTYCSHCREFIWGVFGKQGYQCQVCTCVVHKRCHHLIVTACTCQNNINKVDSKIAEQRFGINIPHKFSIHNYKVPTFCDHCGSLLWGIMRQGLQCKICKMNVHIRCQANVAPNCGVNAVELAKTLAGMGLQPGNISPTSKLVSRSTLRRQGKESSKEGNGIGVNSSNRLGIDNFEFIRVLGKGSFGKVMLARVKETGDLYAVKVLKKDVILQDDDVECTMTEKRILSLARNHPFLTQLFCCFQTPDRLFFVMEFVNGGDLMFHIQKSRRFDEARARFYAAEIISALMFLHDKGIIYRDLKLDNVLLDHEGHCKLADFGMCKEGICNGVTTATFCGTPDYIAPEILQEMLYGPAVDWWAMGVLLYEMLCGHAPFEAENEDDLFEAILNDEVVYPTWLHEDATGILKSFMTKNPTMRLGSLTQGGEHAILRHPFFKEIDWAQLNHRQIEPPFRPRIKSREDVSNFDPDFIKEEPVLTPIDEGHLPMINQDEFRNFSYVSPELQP", "test": "Inhibition of PRKCH (unknown origin)"}, "[21]": {"test": "Prevention of Rnf217 gene downregulation in 5XFAD mouse hippocampus assessed as percent change in Reads Per kilo base per Million mapped reads at 1200 ppm administered as rodent chow starting from 1.5 months and measured after 7 months by RNA-Seq analysis (reference value: 66.726 to 80.840 %)", "type": "functional", "settings": "route po, time 5.5 months, 4015 h"}, "Mus musculus [22]": {"system": "Mus musculus", "test": "Effect on circulating leukocytes in wildtype mouse assessed as percentage of CD45+/PI- cells expressing CD11c at 1200 ppm administered as rodent chow for 10 to 24 weeks (reference value: 4.18 to 10.2 %)", "type": "functional", "settings": "route po, time 10-24 weeks"}, "Mus musculus [23]": {"system": "Mus musculus", "test": "Prevention of Trem2 gene upregulation in 5XFAD mouse hippocampus at 1200 ppm administered as rodent chow starting from 1.5 months and measured after 7 months by Nanostring analysis", "type": "functional, tissue-based", "settings": "route po, time 5.5 months"}, "[24]": {"test": "Effect on Cx3cr1 gene expression in 5XFAD mouse thalamus at 1200 ppm administered as rodent chow starting from 1.5 months and measured after 7 months by RNA-Seq analysis (reference value: 15.006 to 17.756 RPKM)", "type": "functional", "settings": "route po, time 5.5 months, 4015 h"}, "[25]": {"test": "Toxicity in wildtype mouse assessed as average speed at 1200 ppm administered as rodent chow for 10 to 24 weeks by Open field test (reference value: 0.044 to 0.09 meter/s)", "settings": "in vivo, po, time 10-24 weeks"}, "Mus musculus [26]": {"system": "Mus musculus", "test": "Prevention of Itgam gene upregulation in 5XFAD mouse hippocampus at 1200 ppm administered as rodent chow starting from 1.5 months and measured after 7 months by Nanostring analysis", "type": "functional, tissue-based", "settings": "route po, time 5.5 months"}, "[27]": {"target": "Serine/threonine-protein kinase Nek1 (Homo sapiens, UniProt Q96PY6)", "test": "Inhibition of NEK1 (unknown origin)"}},
  "note": "Active and inactive are the calls of the source. No cut-off for these calls is given here.",
  "data": [
    {"molecule": "COc1ncc(F)cc1CNc1ccc(Cc2c[nH]c3ncc(C)cc23)c(F)n1", "note": "[PLX-5622]", "values": [
      {"measurement": "IC50", "setting": "Misshapen-like kinase 1", "value": "> 1000", "unit": "nM"},
      {"measurement": "Activity", "setting": "Mus musculus [1]", "value": 288},
      {"measurement": "Activity", "setting": "Mus musculus [2]", "value": 15},
      {"measurement": "Activity", "setting": "Mus musculus [3]", "value": "inactive"},
      {"measurement": "Activity", "setting": "[4]", "value": 0, "unit": "RPKM"},
      {"measurement": "IC50", "setting": "Angiopoietin-1 receptor", "value": "> 1000", "unit": "nM"},
      {"measurement": "IC50", "setting": "[5]", "value": "> 1000", "unit": "nM"},
      {"measurement": "Activity", "setting": "[6]", "value": 0.073, "unit": "RPKM"},
      {"measurement": "IC50", "setting": "[7]", "value": "> 1000", "unit": "nM"},
      {"measurement": "AUC at 4320 h", "setting": "[8]", "value": 57300, "unit": "ng·h/mL"},
      {"measurement": "Activity", "setting": "Mus musculus [9]", "value": 0, "unit": "pg"},
      {"measurement": "Activity", "setting": "[10]", "value": 13.618, "unit": "RPKM"},
      {"measurement": "IC50", "setting": "[11]", "value": "> 1000", "unit": "nM"},
      {"measurement": "IC50", "setting": "[12]", "value": "> 1000", "unit": "nM"},
      {"measurement": "IC50", "setting": "[13]", "value": "> 1000", "unit": "nM"},
      {"measurement": "IC50", "setting": "[14]", "value": "> 1000", "unit": "nM"},
      {"measurement": "IC50", "setting": "[15]", "value": "> 1000", "unit": "nM"},
      {"measurement": "IC50", "setting": "[16]", "value": "> 1000", "unit": "nM"},
      {"measurement": "Activity", "setting": "[17]", "value": 68.859, "unit": "%"},
      {"measurement": "Activity", "setting": "Mus musculus [18]", "value": 91.327, "unit": "%"},
      {"measurement": "Activity", "setting": "Mus musculus [19]", "value": "Active"},
      {"measurement": "IC50", "setting": "[20]", "value": "> 1000", "unit": "nM"},
      {"measurement": "Activity", "setting": "[21]", "value": 95.371, "unit": "%"},
      {"measurement": "Activity", "setting": "Mus musculus [22]", "value": 3.32, "unit": "%"},
      {"measurement": "Activity", "setting": "Mus musculus [23]", "value": "Active"},
      {"measurement": "Activity", "setting": "[24]", "value": 0.179, "unit": "RPKM"},
      {"measurement": "Activity", "setting": "[25]", "value": 0.03, "unit": "meter/s"},
      {"measurement": "Activity", "setting": "Mus musculus [26]", "value": "Active"},
      {"measurement": "IC50", "setting": "[27]", "value": "> 1000", "unit": "nM"}
    ]}
  ]
}
